Assay results from ChEMBL document CHEMBL4017517, “Small Molecule Inhibitors Simultaneously Targeting Cancer Metabolism and Epigenetics: Discovery of Novel Nicotinamide Phosphoribosyltransferase (NAMPT) and Histone Deacetylase (HDAC) Dual Inhibitors” (J Med Chem, 2017).

Legend:
[1] = tested on: HCT-116; assay: Induction of apoptosis in human HCT116 cells assessed as early apoptotic cells at 5 uM after 72 hrs by Annexin V-FITC/propidium iodide staining-based flow cytometric analysis (reference value: 7.82%); type: functional
In short: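 HCT116 cells seeded at 5×10^5 cells/mL in six-well plates, treated at 5 μM for 72 h alongside vehicle. Cells trypsinized, washed twice in cold PBS, and resuspended in 1× binding buffer. Stained with annexin V-FITC 15 min at room temperature, then PI 15 min in dark, then flow cytometry.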

[2] = target: Histone deacetylase 1 (Homo sapiens, UniProt Q13547); assay: Inhibition of human recombinant HDAC1 (1 to 482 residues) expressed in Baculovirus using Ac-Leu-Gly-Lys(Ac)-AMC as substrate after 3 hrs by fluorescence assay
Chain of Histone deacetylase 1 (Q13547 whole entry, the tested form may be a part): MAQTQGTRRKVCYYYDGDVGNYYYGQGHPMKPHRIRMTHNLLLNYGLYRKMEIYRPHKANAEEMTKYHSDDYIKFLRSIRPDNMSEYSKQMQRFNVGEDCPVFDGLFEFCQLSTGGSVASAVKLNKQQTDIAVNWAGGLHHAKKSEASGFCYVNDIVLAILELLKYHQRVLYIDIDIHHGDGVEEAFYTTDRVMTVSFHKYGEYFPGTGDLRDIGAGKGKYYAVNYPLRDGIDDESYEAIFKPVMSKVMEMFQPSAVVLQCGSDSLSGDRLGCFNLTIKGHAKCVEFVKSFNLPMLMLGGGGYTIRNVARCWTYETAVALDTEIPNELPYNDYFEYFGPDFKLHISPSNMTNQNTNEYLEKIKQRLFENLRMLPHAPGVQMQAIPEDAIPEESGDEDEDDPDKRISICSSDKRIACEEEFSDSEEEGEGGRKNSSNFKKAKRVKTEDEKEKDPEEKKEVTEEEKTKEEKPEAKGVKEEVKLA

[3] = Plasma clearance in Sprague-Dawley rat at 2 mg/kg, ip; type: ADME, organism-based
In short: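 Sprague-Dawley rats given a single ip dose of 2 mg/kg. Plasma concentration–time profile used to derive terminal half-life, Cmax, plasma clearance and Vss.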

[4] = target: Nicotinamide phosphoribosyltransferase (Homo sapiens, UniProt P43490); settings: 10 uM
Chain of Nicotinamide phosphoribosyltransferase (P43490 whole entry, looked up): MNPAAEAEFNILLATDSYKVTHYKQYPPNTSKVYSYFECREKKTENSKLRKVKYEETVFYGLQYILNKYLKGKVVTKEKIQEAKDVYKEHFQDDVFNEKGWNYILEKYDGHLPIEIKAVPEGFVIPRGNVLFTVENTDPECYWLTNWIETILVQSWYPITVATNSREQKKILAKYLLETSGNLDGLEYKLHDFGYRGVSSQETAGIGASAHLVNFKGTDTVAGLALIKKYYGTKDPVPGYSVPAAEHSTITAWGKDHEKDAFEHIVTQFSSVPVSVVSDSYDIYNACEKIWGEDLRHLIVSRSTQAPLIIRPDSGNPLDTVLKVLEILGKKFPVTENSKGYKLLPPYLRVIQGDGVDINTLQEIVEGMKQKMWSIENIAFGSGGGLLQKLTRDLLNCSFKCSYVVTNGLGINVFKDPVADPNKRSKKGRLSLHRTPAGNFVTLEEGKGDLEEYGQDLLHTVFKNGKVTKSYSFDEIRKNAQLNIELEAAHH

[5] = tested on: HCT-116; assay: Induction of apoptosis in human HCT116 cells assessed as early apoptotic cells at 5 uM after 72 hrs in presence of autophagy inhibitor wortmannin by Annexin V-FITC/propidium iodide staining-based flow cytometric analysis (reference value: 7.82%); type: functional
[6] = target: T1, Protein deacetylase HDAC6 (Homo sapiens, UniProt Q9UBN7); assay: Inhibition of human recombinant HDAC6 expressed in Baculovirus infected Sf9 cells using Ac-Leu-Gly-Lys(Ac)-AMC as substrate preincubated for 5 mins followed by substrate addition measured after 30 mins by fluorescence assay
T1 sequence (Q9UBN7 whole entry): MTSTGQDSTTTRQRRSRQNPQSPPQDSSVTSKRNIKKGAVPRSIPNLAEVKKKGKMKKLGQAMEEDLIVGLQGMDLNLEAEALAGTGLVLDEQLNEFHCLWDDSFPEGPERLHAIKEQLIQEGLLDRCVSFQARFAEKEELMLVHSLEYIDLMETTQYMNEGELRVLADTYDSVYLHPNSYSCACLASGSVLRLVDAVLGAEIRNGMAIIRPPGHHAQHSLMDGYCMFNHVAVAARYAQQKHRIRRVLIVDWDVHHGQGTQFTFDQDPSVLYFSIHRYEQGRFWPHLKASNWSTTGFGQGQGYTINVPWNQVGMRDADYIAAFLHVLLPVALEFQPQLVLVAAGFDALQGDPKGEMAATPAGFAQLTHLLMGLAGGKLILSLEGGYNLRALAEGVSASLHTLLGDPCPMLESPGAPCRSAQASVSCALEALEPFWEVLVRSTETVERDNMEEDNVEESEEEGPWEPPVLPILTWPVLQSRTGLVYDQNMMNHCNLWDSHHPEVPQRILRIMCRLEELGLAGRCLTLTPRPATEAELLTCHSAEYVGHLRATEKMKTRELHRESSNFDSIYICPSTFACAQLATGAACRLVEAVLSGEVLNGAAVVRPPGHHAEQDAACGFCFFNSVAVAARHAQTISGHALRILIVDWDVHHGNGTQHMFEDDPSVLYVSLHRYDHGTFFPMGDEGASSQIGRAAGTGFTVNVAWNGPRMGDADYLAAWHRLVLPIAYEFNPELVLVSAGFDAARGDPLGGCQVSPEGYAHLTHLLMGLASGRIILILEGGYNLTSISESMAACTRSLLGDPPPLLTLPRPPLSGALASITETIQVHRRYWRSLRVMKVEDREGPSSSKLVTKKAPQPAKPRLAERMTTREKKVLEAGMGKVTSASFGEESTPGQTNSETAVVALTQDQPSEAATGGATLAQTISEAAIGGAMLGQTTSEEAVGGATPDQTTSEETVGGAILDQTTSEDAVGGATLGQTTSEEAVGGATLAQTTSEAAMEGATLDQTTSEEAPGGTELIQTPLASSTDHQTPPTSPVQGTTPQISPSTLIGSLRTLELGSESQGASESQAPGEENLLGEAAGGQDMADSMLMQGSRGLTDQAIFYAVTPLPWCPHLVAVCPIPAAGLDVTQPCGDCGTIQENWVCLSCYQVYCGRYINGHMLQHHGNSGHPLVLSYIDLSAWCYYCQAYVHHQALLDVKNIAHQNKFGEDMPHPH

- IC50 [2]: 24 nM
- CL/F [3]: 103 mL/min/kg
- ΔTm [4]: 1.58 °C
- IC50 [6]: > 100000 nM
SMILES: Nc1ccccc1NC(=O)c1ccc(Cn2cc(-c3ccc(C(=O)NCc4cccnc4)cc3)nn2)cc1
- Activity [1]: 22.15%
- Activity [5]: 12.46%
